From ChEMBL document CHEMBL1152649, “Synthesis, cytotoxicity and human telomerase inhibition activities of a series of 1,2-heteroannelated anthraquinones and anthra[1,2-d]imidazole-6,11-dione homologues” (2009) come the findings set out here.

One may read the residual activity as the signal under treatment as a percentage of the control signal.

The test system of one assay is HCT-116. In words: Antiproliferative activity against human HCT116 cells assessed as cell growth at 10 uM. The settings on record: read-out: Activity. It counts as functional. Summed up:
(§1)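 NCI 60 cell line panel, single-dose screen (10^-5 M) run by the developmental therapeutics program protocol. Results are given as growth percent of treated cells relative to untreated control cells for each line.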

The test system of a further assay is ACHN. Briefly: Antiproliferative activity against human ACHN cells assessed as cell growth at 10 uM. It counts as functional. The settings on record: read-out: Activity. Summed up: as §1
In the next assay the test system is OVCAR-4. In words: Antiproliferative activity against human OVCAR4 cells assessed as cell growth at 10 uM. It counts as functional. To be noted: read-out: Activity. In short, it runs like this: as §1
Another assay relates to NCI-H522. Briefly: Antiproliferative activity against human NCI-H522 cells assessed as cell growth at 10 uM. It counts as functional. To be noted: read-out: Activity. In short, it runs like this:
as §1

In another assay the test system is UACC-62. Briefly: Antiproliferative activity against human UACC62 cells assessed as cell growth at 10 uM. To be noted: read-out: Activity. It counts as functional. Summed up: (§2)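 NCI 60 cell line panel, single dose (10^-5 M), run per the Developmental Therapeutics Program protocol (one dose mean graph). Each result is the growth percentage of treated cells relative to untreated control cells.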

Another assay concerns SNB-75. Briefly: Antiproliferative activity against human SNB75 cells assessed as cell growth at 10 uM. Type of assay: functional. The settings on record: read-out: Activity. Summed up:
as §2

The next assay concerns SW-620. Briefly: Antiproliferative activity against human SW620 cells assessed as cell growth at 10 uM. To be noted: read-out: Activity. Type of assay: functional. Summed up: as §2
Another assay has as its system MDA-MB-435. Briefly: Antiproliferative activity against human MDA-MB-435 cells assessed as cell growth at 10 uM. It counts as functional. The settings on record: read-out: Activity. Summed up:
as §1

The test system of a further assay is SF-268. In words: Antiproliferative activity against human SF268 cells assessed as cell growth at 10 uM. It counts as functional. The settings on record: read-out: Activity. In short, it runs like this: as §1
Another assay has as its system MOLT-4. Briefly: Antiproliferative activity against human MOLT4 cells assessed as cell growth at 10 uM. Type of assay: functional. The settings on record: read-out: Activity. Summed up: as §1
For assay [1], the target named is Telomerase reverse transcriptase (Homo sapiens) (UniProt O14746). In words: Inhibition of TERT in human H1299 cells assessed as residual transcriptional activity at 10 uM after 24 hrs by SEAP reporter gene assay; values are per cent of control.
The subject of another assay is CAKI-1. In words: Antiproliferative activity against human Caki1 cells assessed as cell growth at 10 uM. It counts as functional. The settings on record: read-out: Activity. In short, it runs like this:
as §1

In the next assay the test system is SF-539. In words: Antiproliferative activity against human SF539 cells assessed as cell growth at 10 uM. To be noted: read-out: Activity. Type of assay: functional. Summed up:
as §1

The subject of a further assay is KM12. Briefly: Antiproliferative activity against human KM12 cells assessed as cell growth at 10 uM. It counts as functional. The settings on record: read-out: Activity. Summed up: as §1
The test system of the next assay is LOX IMVI. In words: Antiproliferative activity against human LOXIMVI cells assessed as cell growth at 10 uM. To be noted: read-out: Activity. It counts as functional. Summed up: as §1
The next assay concerns MDA-MB-231. In words: Antiproliferative activity against human MDA-MB-231 cells assessed as cell growth at 10 uM. Type of assay: functional. The settings on record: read-out: Activity. In short, it runs like this:
as §1

The next assay concerns HCT-15. Briefly: Antiproliferative activity against human HCT15 cells assessed as cell growth at 10 uM. Type of assay: functional. The settings on record: read-out: Activity. Summed up: as §1
In another assay the test system is UO-31. Briefly: Antiproliferative activity against human UO31 cells assessed as cell growth at 10 uM. Type of assay: functional. The settings on record: read-out: Activity. In short, it runs like this:
as §2

Sequence of Telomerase reverse transcriptase (Homo sapiens) (O14746 whole entry): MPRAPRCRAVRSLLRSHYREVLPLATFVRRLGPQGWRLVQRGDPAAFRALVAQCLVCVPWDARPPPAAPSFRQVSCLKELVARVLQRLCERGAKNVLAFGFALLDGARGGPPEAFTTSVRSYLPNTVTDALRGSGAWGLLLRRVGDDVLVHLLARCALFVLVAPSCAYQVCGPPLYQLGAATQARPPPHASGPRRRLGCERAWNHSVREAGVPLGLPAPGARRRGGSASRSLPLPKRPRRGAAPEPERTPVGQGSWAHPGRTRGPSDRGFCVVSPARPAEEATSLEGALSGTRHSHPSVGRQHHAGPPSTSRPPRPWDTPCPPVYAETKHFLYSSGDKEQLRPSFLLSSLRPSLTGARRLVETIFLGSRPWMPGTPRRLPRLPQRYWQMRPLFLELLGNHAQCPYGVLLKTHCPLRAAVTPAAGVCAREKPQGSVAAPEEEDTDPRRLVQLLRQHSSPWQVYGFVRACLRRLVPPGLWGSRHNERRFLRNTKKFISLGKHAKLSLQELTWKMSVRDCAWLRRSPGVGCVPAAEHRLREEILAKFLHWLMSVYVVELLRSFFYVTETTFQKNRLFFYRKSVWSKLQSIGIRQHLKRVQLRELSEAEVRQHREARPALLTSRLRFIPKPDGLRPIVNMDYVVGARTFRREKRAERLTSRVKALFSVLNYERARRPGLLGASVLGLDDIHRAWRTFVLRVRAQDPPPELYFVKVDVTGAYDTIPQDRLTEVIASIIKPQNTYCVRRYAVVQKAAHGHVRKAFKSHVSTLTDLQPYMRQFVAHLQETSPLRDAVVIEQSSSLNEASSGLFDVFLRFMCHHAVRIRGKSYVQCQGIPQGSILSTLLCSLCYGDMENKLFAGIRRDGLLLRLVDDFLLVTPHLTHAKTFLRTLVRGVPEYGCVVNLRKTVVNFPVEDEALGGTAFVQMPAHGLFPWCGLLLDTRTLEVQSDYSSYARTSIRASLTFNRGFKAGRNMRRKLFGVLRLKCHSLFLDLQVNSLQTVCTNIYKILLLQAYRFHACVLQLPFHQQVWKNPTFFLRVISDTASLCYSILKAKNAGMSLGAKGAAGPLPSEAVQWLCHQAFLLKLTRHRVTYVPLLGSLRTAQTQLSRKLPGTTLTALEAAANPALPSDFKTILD

For `O=C1c2ccccc2C(=O)c2c1ccc1nc(-c3ccc(Br)cc3)[nH]c21`, the growth at 10 µM with HCT-116 was found to be 99.6%; in the assay with ACHN, 91.4%; with OVCAR-4, 94.1%; in the assay with NCI-H522 it was 76.5%; in the assay on UACC-62, 105%; with SNB-75, 87.3%. In addition, the growth at 10 µM was determined as 95% in the assay with SW-620; 110% with MDA-MB-435; 106% in the assay on SF-268; 101% in the assay with MOLT-4; 86.6% in the assay with CAKI-1; 103% in the assay with SF-539. Also, the growth at 10 µM is 102% with KM12; 102% with LOX IMVI; 92.3% in the assay on MDA-MB-231; 96.6% in the assay on HCT-15; 66.2% in the assay with UO-31. For the same molecule, the residual activity in [1] amounted to 71%.
As for `Cc1ccc(-c2nc3ccc4c(c3[nH]2)C(=O)c2ccccc2C4=O)cc1`, the growth at 10 µM is 99.8% with HCT-116; 101% with ACHN; 96.8% in the assay on OVCAR-4; 84.7% in the assay on NCI-H522; 90% in the assay on UACC-62; 107% in the assay on SNB-75. For the same molecule, the growth at 10 µM came out at 113% in the assay on SW-620; 105% in the assay with MDA-MB-435; 106% in the assay on SF-268; 106% in the assay on MOLT-4; 110% in the assay with CAKI-1; 91.7% in the assay on SF-539. Also, the growth at 10 µM in the assay with KM12 came to 106%; with LOX IMVI it was 104%; in the assay on MDA-MB-231, 97.6%; in the assay on HCT-15 it was 100%; in the assay on UO-31, 75.2%. Moreover, in assay [1], the residual activity was found to be 82%.
Take `O=C1c2ccccc2C(=O)c2c1ccc1nc(-c3ccccc3)[nH]c21`: the growth at 10 µM in the assay on HCT-116 worked out at 82.4%; in the assay with ACHN, 71.9%; with OVCAR-4, 73.4%; in the assay on NCI-H522, 80.4%; in the assay on UACC-62 it was 70.4%; with SNB-75, 75.1%. Further, the growth at 10 µM in the assay on SW-620 stood at 82.8%; in the assay on MDA-MB-435, 101%; with SF-268, 91.9%; in the assay on MOLT-4, 88.3%; in the assay on CAKI-1, 51.9%; in the assay on SF-539, 96.2%. The growth at 10 µM is 75.5% in the assay with KM12; 79.7% in the assay with LOX IMVI; 81.4% in the assay with MDA-MB-231; 86.3% in the assay on HCT-15; 57.6% in the assay with UO-31. Besides, in assay [1], the residual activity was found to be 78%.
Turning to `CN(C)c1ccc(-c2nc3ccc4c(c3[nH]2)C(=O)c2ccccc2C4=O)cc1`, the growth at 10 µM in the assay on HCT-116 amounted to 100%; with ACHN it was 96.2%; in the assay with OVCAR-4, 98.3%; in the assay with NCI-H522, 87.1%; in the assay with UACC-62, 85.8%; with SNB-75 it was 93.1%. Moreover, the growth at 10 µM with SW-620 worked out at 103%; in the assay on MDA-MB-435, 106%; in the assay with SF-268, 95.4%; in the assay on MOLT-4 it was 101%; in the assay on CAKI-1 it was 108%; in the assay with SF-539 it was 111%. Further, the growth at 10 µM in the assay with KM12 stood at 98%; in the assay with LOX IMVI, 90.5%; in the assay on MDA-MB-231, 94.4%; in the assay on HCT-15, 107%; with UO-31 it was 75.5%. The residual activity in assay [1] came out at 73%.
In the case of `COc1cc(-c2nc3ccc4c(c3[nH]2)C(=O)c2ccccc2C4=O)ccc1O`, the growth at 10 µM with HCT-116 was 90.4%; in the assay on ACHN, 100%; with OVCAR-4 it was 83%; in the assay on NCI-H522 it was 71.5%; in the assay on UACC-62, 92.2%; in the assay on SNB-75, 86%. Moreover, the growth at 10 µM turned out to be 102% in the assay with SW-620; 103% in the assay with MDA-MB-435; 107% in the assay with SF-268; 96.4% with MOLT-4; 134% in the assay on CAKI-1; 102% in the assay with SF-539. The growth at 10 µM in the assay with KM12 stood at 113%; in the assay with LOX IMVI, 109%; with MDA-MB-231, 87.9%; with HCT-15, 103%; in the assay on UO-31, 80.7%. Moreover, the residual activity in [1] was found to be 50%.
